Data as given in ChEMBL document CHEMBL3272259, “Nitroimidazoles with antibacterial activity against Neisseria gonorrhoeae” (1977).
≈ marks a conversion by molar mass, not a printed value. Calls of active or inactive are those of the source. The calls are words filed in the database; no cut-off is given here.

tested on: Clostridium perfringens; test: Antibacterial activity against Clostridium perfringens ATCC 13124 after 24 hrs by ten-fold serial dilution method; format: functional; details: ATCC 13124, 24 h
How it was run: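 Grown in Fluid Thioglycollate Broth and incubated 24 h at 37 °C. Growth was checked by eye after incubation. MIC was taken as the lowest concentration, in μg/mL, that prevented visible growth.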

Compound	MIC [µg/mL]
Cn1c([N+](=O)[O-])cnc1SCCOc1ccc(C(=O)O)cc1 [listing 1 of 2 here]	10 (≈ 30.9 µM)
Cn1c([N+](=O)[O-])cnc1SCCCCCCCC(=O)O	0.1 (≈ 0.332 µM)
Br.Cn1ccnc1SCCOc1ccc([N+](=O)[O-])cc1	> 100
CCOC(=O)c1ccc(OCCCCCCSc2ncc([N+](=O)[O-])n2C)c([N+](=O)[O-])c1	100 (≈ 221 µM)
Br.Cn1ccnc1SCCOc1ccc(Br)cc1	> 100
Cn1c([N+](=O)[O-])cnc1[S+]([O-])CCOc1ccc(C(=O)O)cc1 (configuration not stated)	100 (≈ 295 µM)
Br.Cn1ccnc1SCCCCCCCCCCC(=O)O	> 100
Br.CCOC(=O)c1ccc(OCCCCSc2nccn2C)cc1	> 100
Br.Cn1ccnc1SCCOc1ccc(C#N)cc1	> 100
CCOC(=O)c1ccc(OCCCCSc2nccn2C)cc1 [listing 1 of 2 here]	> 100
Cn1c([N+](=O)[O-])cnc1SCCOc1ccc(C(=O)[O-])cc1.[Na+]	10
Cn1ccnc1SCCOc1ccc(C#N)cc1 [listing 1 of 2 here]	> 100

tested on: Bacteroides fragilis; test: Antibacterial activity against Bacteroides fragilis ATCC 23745 after 24 hrs by ten-fold serial dilution method; format: functional; details: ATCC 23745, 24 h
How it was run: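 Grown in Fluid Thioglycollate Broth and incubated 24 h at 37 °C. Growth was read by eye, and the MIC (µg/mL) is the lowest concentration that prevented visible growth.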

Compound	MIC [µg/mL]
Cn1c([N+](=O)[O-])cnc1SCCCCC(=O)O	1 (≈ 3.86 µM)
Cn1c([N+](=O)[O-])cnc1SCCOc1ccc(C(=O)O)cc1 [listing 1 of 2 here]	10 (≈ 30.9 µM)
Cn1c([N+](=O)[O-])cnc1SCCCCCCCC(=O)O	10 (≈ 33.2 µM)
Br.Cn1ccnc1SCCOc1ccc([N+](=O)[O-])cc1	> 100
CCOC(=O)c1ccc(OCCCCCCSc2ncc([N+](=O)[O-])n2C)c([N+](=O)[O-])c1	10 (≈ 22.1 µM)
Br.Cn1ccnc1SCCOc1ccc(Br)cc1	100
Cn1c([N+](=O)[O-])cnc1[S+]([O-])CCOc1ccc(C(=O)O)cc1 (configuration not stated)	100 (≈ 295 µM)
Br.Cn1ccnc1SCCCCCCCCCCC(=O)O	> 100
Br.CCOC(=O)c1ccc(OCCCCSc2nccn2C)cc1	> 100
Br.Cn1ccnc1SCCOc1ccc(C#N)cc1	> 100
CCOC(=O)c1ccc(OCCCCSc2nccn2C)cc1 [listing 1 of 2 here]	> 100
Cn1c([N+](=O)[O-])cnc1SCCOc1ccc(C(=O)[O-])cc1.[Na+]	1
Cn1ccnc1SCCOc1ccc(C#N)cc1 [listing 1 of 2 here]	> 100

tested on: Neisseria gonorrhoeae; test: Antibacterial activity against Neisseria gonorrhoeae ATCC 19424 after 48 hrs by ten-fold serial dilution method; format: functional; details: ATCC 19424, 48 h
How it was run: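 Tested on chocolate agar made from GC agar base with hemoglobin and Supplement C, incubated 48 h at 37 °C. Plates were checked visually, and the MIC (µg/mL) is the lowest concentration with no visible growth.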

Compound	MIC [µg/mL]
Cn1c([N+](=O)[O-])cnc1SCCCCC(=O)O	1 (≈ 3.86 µM)
Cn1c([N+](=O)[O-])cnc1SCCOc1ccc(C(=O)O)cc1 [listing 1 of 2 here]	1 (≈ 3.09 µM)
Cn1c([N+](=O)[O-])cnc1SCCCCCCCC(=O)O	0.1 (≈ 0.332 µM)
Br.Cn1ccnc1SCCOc1ccc([N+](=O)[O-])cc1	100
CCOC(=O)c1ccc(OCCCCCCSc2ncc([N+](=O)[O-])n2C)c([N+](=O)[O-])c1	> 100
Br.Cn1ccnc1SCCOc1ccc(Br)cc1	100
Cn1c([N+](=O)[O-])cnc1[S+]([O-])CCOc1ccc(C(=O)O)cc1 (configuration not stated)	100 (≈ 295 µM)
Br.Cn1ccnc1SCCCCCCCCCCC(=O)O	> 100
Br.CCOC(=O)c1ccc(OCCCCSc2nccn2C)cc1	> 100
Br.Cn1ccnc1SCCOc1ccc(C#N)cc1	> 100
CCOC(=O)c1ccc(OCCCCSc2nccn2C)cc1 [listing 1 of 2 here]	> 100
Cn1c([N+](=O)[O-])cnc1SCCOc1ccc(C(=O)[O-])cc1.[Na+]	1
Cn1ccnc1SCCOc1ccc(C#N)cc1 [listing 1 of 2 here]	> 100

tested on: Trichomonas vaginalis; test: Antibacterial activity against Trichomonas vaginalis ATCC 30001 after 48 hrs by ten-fold serial dilution method; format: functional; details: ATCC 30001, 48 h
How it was run: (§1)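 Trichomonads were cultured in Diamond medium with 5% serum and incubated 48 h at 37 °C. Cultures were examined microscopically for motile cells, and the MIC (µg/mL) is the lowest concentration giving no motile organisms.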

Compound	MIC [µg/mL]
Cn1c([N+](=O)[O-])cnc1SCCCCC(=O)O	1 (≈ 3.86 µM)
Cn1c([N+](=O)[O-])cnc1SCCOc1ccc(C(=O)O)cc1 [listing 1 of 2 here]	1 (≈ 3.09 µM)
Cn1c([N+](=O)[O-])cnc1SCCCCCCCC(=O)O	1 (≈ 3.32 µM)
Br.Cn1ccnc1SCCOc1ccc([N+](=O)[O-])cc1	> 100
CCOC(=O)c1ccc(OCCCCCCSc2ncc([N+](=O)[O-])n2C)c([N+](=O)[O-])c1	10 (≈ 22.1 µM)
Br.Cn1ccnc1SCCOc1ccc(Br)cc1	> 100
Cn1c([N+](=O)[O-])cnc1[S+]([O-])CCOc1ccc(C(=O)O)cc1 (configuration not stated)	100 (≈ 295 µM)
Br.Cn1ccnc1SCCCCCCCCCCC(=O)O	> 100
Br.CCOC(=O)c1ccc(OCCCCSc2nccn2C)cc1	100
Br.Cn1ccnc1SCCOc1ccc(C#N)cc1	> 100
CCOC(=O)c1ccc(OCCCCSc2nccn2C)cc1 [listing 1 of 2 here]	> 100
Cn1c([N+](=O)[O-])cnc1SCCOc1ccc(C(=O)[O-])cc1.[Na+]	1
Cn1ccnc1SCCOc1ccc(C#N)cc1 [listing 1 of 2 here]	> 100

tested on: Tritrichomonas foetus; test: Antibacterial activity against Tritrichomonas foetus 1002-96-27 after 48 hrs by ten-fold serial dilution method; format: functional; details: 1002-96-27, 48 h; how it was run: as §1

Compound	MIC [µg/mL]
Cn1c([N+](=O)[O-])cnc1SCCCCC(=O)O	1 (≈ 3.86 µM)
Cn1c([N+](=O)[O-])cnc1SCCOc1ccc(C(=O)O)cc1 [listing 1 of 2 here]	1 (≈ 3.09 µM)
Cn1c([N+](=O)[O-])cnc1SCCCCCCCC(=O)O	1 (≈ 3.32 µM)
Br.Cn1ccnc1SCCOc1ccc([N+](=O)[O-])cc1	> 100
CCOC(=O)c1ccc(OCCCCCCSc2ncc([N+](=O)[O-])n2C)c([N+](=O)[O-])c1	100 (≈ 221 µM)
Br.Cn1ccnc1SCCOc1ccc(Br)cc1	> 100
Cn1c([N+](=O)[O-])cnc1[S+]([O-])CCOc1ccc(C(=O)O)cc1 (configuration not stated)	100 (≈ 295 µM)
Br.Cn1ccnc1SCCCCCCCCCCC(=O)O	> 100
Br.CCOC(=O)c1ccc(OCCCCSc2nccn2C)cc1	100
Br.Cn1ccnc1SCCOc1ccc(C#N)cc1	> 100
CCOC(=O)c1ccc(OCCCCSc2nccn2C)cc1 [listing 1 of 2 here]	> 100
Cn1c([N+](=O)[O-])cnc1SCCOc1ccc(C(=O)[O-])cc1.[Na+]	10
Cn1ccnc1SCCOc1ccc(C#N)cc1 [listing 1 of 2 here]	> 100

tested on: Pentatrichomonas hominis; test: Antibacterial activity against Pentatrichomonas hominis ATCC 30000 after 48 hrs by ten-fold serial dilution method; format: functional; details: ATCC 30000, 48 h; how it was run: as §1

Compound	MIC [µg/mL]
Cn1c([N+](=O)[O-])cnc1SCCCCC(=O)O	1 (≈ 3.86 µM)
Cn1c([N+](=O)[O-])cnc1SCCOc1ccc(C(=O)O)cc1 [listing 1 of 2 here]	1 (≈ 3.09 µM)
Cn1c([N+](=O)[O-])cnc1SCCCCCCCC(=O)O	1 (≈ 3.32 µM)
Br.Cn1ccnc1SCCOc1ccc([N+](=O)[O-])cc1	> 100
CCOC(=O)c1ccc(OCCCCCCSc2ncc([N+](=O)[O-])n2C)c([N+](=O)[O-])c1	10 (≈ 22.1 µM)
Br.Cn1ccnc1SCCOc1ccc(Br)cc1	> 100
Cn1c([N+](=O)[O-])cnc1[S+]([O-])CCOc1ccc(C(=O)O)cc1 (configuration not stated)	100 (≈ 295 µM)
Br.Cn1ccnc1SCCCCCCCCCCC(=O)O	> 100
Br.CCOC(=O)c1ccc(OCCCCSc2nccn2C)cc1	100
Br.Cn1ccnc1SCCOc1ccc(C#N)cc1	> 100
CCOC(=O)c1ccc(OCCCCSc2nccn2C)cc1 [listing 1 of 2 here]	> 100
Cn1c([N+](=O)[O-])cnc1SCCOc1ccc(C(=O)[O-])cc1.[Na+]	1
Cn1ccnc1SCCOc1ccc(C#N)cc1 [listing 1 of 2 here]	> 100

tested on: Candida albicans; test: Antifungal activity against Candida albicans; format: functional, organism-based; details: not given

Compound	Activity
CCOC(=O)c1ccc(OCCCCSc2nccn2C)cc1 [listing 2 of 2 here]	inactive
Cn1c([N+](=O)[O-])cnc1SCCCCC(=O)O	inactive
Cn1c([N+](=O)[O-])cnc1SCCCCCCCC(=O)O	inactive
Br.Cn1ccnc1SCCOc1ccc([N+](=O)[O-])cc1	inactive
CCOC(=O)c1ccc(OCCCCCCSc2ncc([N+](=O)[O-])n2C)c([N+](=O)[O-])c1	inactive
Br.Cn1ccnc1SCCOc1ccc(Br)cc1	inactive
Cn1c([N+](=O)[O-])cnc1[S+]([O-])CCOc1ccc(C(=O)O)cc1 (configuration not stated)	inactive
Br.Cn1ccnc1SCCCCCCCCCCC(=O)O	inactive
Cn1ccnc1SCCOc1ccc(C#N)cc1 [listing 2 of 2 here]	inactive
Cn1c([N+](=O)[O-])cnc1SCCOc1ccc(C(=O)O)cc1 [listing 2 of 2 here]	inactive
